Test [1] relates to NOD mouse type B insulin-reactive CD4 T cells. The experiment in a line: IL-2 secretion. The format is cell-based. The conditions noted are these: sample titration, IL-2 after 24 h (Fig. 2A). The procedure, abridged:
(§1)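 Equal numbers of T-cell hybridomas or TCR-transduced avatars and paraformaldehyde-fixed M12.C3.g7 (IAg7) B-lymphoma APCs are cultured overnight with peptide titrations up to 100 μg/mL. Peptides have B:19 C→A and are >95% pure, with an IAg7-binding HEL peptide as negative control. IL-2 is read by HT-2 growth/survival or ELISA. Potency is the log10 shift of parallel third-order polynomial fits versus WT8E9R (=1), averaged over three titrations.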

Test [2] has as its system NOD mouse type A insulin-reactive CD4 T cells. The test can be described thus: IL-2 secretion. The conditions noted are these: sample titration, IL-2 after 24 h (Fig. 2A). The class given is cell-based. The procedure, abridged: as §1
Test [3] relates to CD4 T cells of human T1D patients. The conditions noted are these: HLA-DQ8; ref [14], [15]; cited from earlier work.
Another test relates to IA^g7. The conditions noted are these: natural R at p9; ref [16]; cited from earlier work.

Where no end group is shown, it is not given here.

As for “8E9E: soluble mutated B:12–22 peptide, p9 R to E, B:19 C changed to A”, the “potency compared with WT8E9R” value in test [1] was “no better than the WT peptide”. Further, the “potency relative to WT8E9R” value in test [2] is on record as “about 100 ×”.

For “B:11–23 peptide: versions of the B:11–23 peptide (identical between mice and humans) presented by DQ8 (LVEALYLVCGERG; ends and bridges not checked; UniProt P01308 35-47, looked up, fragment)”, the “human T-cell response to peptide bound to DQ8” value in test [3] is “only when B:22R is mutated to E”.

On to “B:22R to E mutated peptide: B:9–23 peptide with B:22R (p9) mutated to E, earlier work”, for which the “human T-cell response to peptide bound to DQ8” value in test [3] is “dramatically improved T-cell response”.

Take SHLVEALYLVCGERG [B:9–23]: in the test with IA^g7, the “binding to IA^g7 in R3” value is “greatly interferes with binding”.

Values taken from PMC5776820 (Proceedings of the National Academy of Sciences of the …, 2017).
